Consider six molecules from paper PMC3447998 (Biochemistry, 2012).

One assay relates to N-terminus of protein. The note with it: yeast and mammals; ref [24],[25]; cited from earlier work.
For assay [1], the system named is N-terminus of protein expressed in 293LT cells. In kind it is cell-based. The note with it: MS. The essentials:
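FLAG-tagged constructs were transfected into 293LT cells by calcium phosphate and immunoprecipitated on anti-FLAG beads. Bead-bound protein was reduced, carbamidomethylated and Glu-C digested (1:20). Peptides went to nanoflow reverse-phase HPLC-microESI with a high-resolution MS scan, then 5–10 data-dependent CAD/ETD MS2 scans. Spectra were interpreted manually. Each form's summed extracted-ion-chromatogram area over all charge states was divided by the peptide's total area.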

The subject of assay [2] is endogenous NRMT (293LT cells). As to the kind of experiment: Co-precipitation of endogenous NRMT with FLAG-tagged substrate proteins. The note with it: C-terminally FLAG-tagged protein expressed in 293LT cells. In kind it is binding. The essentials: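 C-terminally FLAG-tagged RCC1 or VRK2 expressed in 293LT cells, immunoprecipitated with anti-FLAG, and run on 10% polyacrylamide gel with Coomassie staining. On-bead material washed 3× with 100 mM ammonium bicarbonate (pH 8.0), then reduced, carbamidomethylated and digested with endoproteinase Glu-C (enzyme:protein 1:20). Peptides acidified to pH 3.5 and analysed by nano-LC-MS on C18 capillary columns.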

The test system of assay [3] is N-terminal methylation in mouse spleen. The note with it: mouse spleen lysate/extract, MS. In outline: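 Proteins from mouse spleen extract were immunoprecipitated with anti-me3-SPK antibody. On-bead samples were washed in 100 mM ammonium bicarbonate pH 8.0, reduced, carbamidomethylated and digested with Glu-C (1:20). Peptides were analysed by nanoflow reverse-phase HPLC with CAD/ETD tandem MS. N-terminal modifications were assigned by manual interpretation of the spectra.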

The next assay has as its system FLAG-tagged NRMT. As to the kind of experiment: Co-precipitation of endogenous proteins with FLAG-tagged NRMT. The note with it: FLAG-tagged NRMT expressed in 293LT cells; Coomassie-stained gel. In kind it is binding. In outline:
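NRMT carrying a C-terminal FLAG tag was expressed in 293LT cells. Endogenous partner proteins were co-immunoprecipitated with it. Immunoprecipitates were resolved on a 10% polyacrylamide gel and stained with Coomassie blue.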

“Also recorded” adds a separate entry of the source.

B1: ENSA protein: protein with SQK-N-terminus (protein, UniProt O43768 2-121, looked up)
Alpha-endosulfine: SQKQEEENPAEETGEEKQDTQEKEGILPERAEEAKLKAKYPSLGQKPGGSDFLMKRLQKGQKYFDSGDYNMAKAKMKNKQLPSAGPDKNLVTGDHIPTPQDLPQRKSSLVTSKLAGGQVE
As for B1, in the assay on N-terminus of protein, the “N-terminal acetylation reported (in words)” value is listed as “reported to be N-terminally acetylated”.

B2: PTPCAAX2: protein tyrosine phosphatase PTPCAAX2 (protein, UniProt Q12974 1-164, looked up)
Protein tyrosine phosphatase …: MNRPAPVEISYENMRFLITHNPTNATLNKFTEELKKYGVTTLVRVCDATYDKAPVEKEGIHVLDWPFDDGAPPPNQIVDDWLNLLKTKFREEPGCCVAVHCVAGLGRAPVLVALALIECGMKYEDAVQFIRQKRRGAFNSKQLLYLEKYRPKMRLRFRDTNGHC
As for B2, the “N-terminal acetylation reported (in words)” value in the assay on N-terminus of protein was “reported to be N-terminally acetylated”.

B3: MLC9: Myosin Light Chain isoform (protein)
chain: MSSKRAKAKTTKKRPQRATSNVFAMFDQSQIQEFKEAFNMIDQNRDGFIDKEDLHDMLASLGKNPTDEYLEGMMSEAPGPINFTMFLTMFGEKLNGTDPEDVIRNAFACFDEEASGFIHEDHLRELLTTMGDRFTDEEVDEMYREAPIDKKGNFNYVEFTRILKHGAKDKDD
modifications: 100% N-terminally acetylated (by MS); left off: FLAG, C-terminal, kept
With B3, the “N-terminal modification (in words)” value in assay [1] (293LT cells, immunoprecipitated protein) was “not N-terminally methylated”. Moreover, the N-terminal acetylation in assay [1] (over-expressed in 293LT cells) is given as 100%. The “capture / co-precipitation of endogenous NRMT (in words)” value (from here on “capture / co-precipitation”) in assay [2] was “cannot IP endogenous NRMT”. Moreover, the “N-terminal methylation in vivo (in words)” value in assay [3] is listed as “methylated at the N-terminus in vivo; also recorded: N-terminally methylated”.

B4: RCC1-FLAG: FLAG-tagged RCC1, possesses a S-P-K motif (protein)
chain: SPKRIAKRRSPPADAIPKSKKVKVSHRSHSTEPGLVLTLGQGDVGQLGLGENVMERKKPALVSIPEDVVQAEAGGMHTVCLSKSGQVYSFGCNDEGALGRDTSVEGSEMVPGKVELQEKVVQVSAGDSHTAALTDDGRVFLWGSFRDNNGVIGLLEPMKKSMVPVQVQLDVPVVKVASGNDHLVMLTADGDLYTLGCGEQGQLGRVPELFANRGGRQGLERLLVPKCVMLKSRGSRGHVRFQDAFCGAYFTFAISHEGHVYGFGLSNYHQLGTPGTESCFIPQNLTSFKNSTKSWVGFSGGQHHTVCMDSEGKAYSLGRAEYGRLGLGEGAEEKSIPTLISRLPAVSSVACGASVGYAVTKDGRVFAWGMGTNYQLGTGQDEDAWSPVEMMGKQLENRVVLSVSSGGQHTVLLVKDKEQS
modifications: left off: FLAG, C-terminal, kept
As to B4, the “capture / co-precipitation” value in assay [2] is “efficiently captured endogenous NRMT”; in assay [2] (listed as RCC1) it was “NRMT is co-precipitated”.

B5: Mina53: possesses a potential N-terminal methylation motif, MPKKAKPT (protein)
chain: MPKKAKPTGSGKEEGPAPCKQMKLEAAGGPSALNFDSPSSLFESLISPIKTETFFKEFWEQKPLLIQRDDPALATYYGSLFKLTDLKSLCSRGMYYGRDVNVCRCVNGKKKVLNKDGKAHFLQLRKDFDQKRATIQFHQPQRFKDELWRIQEKLECYFGSLVGSNVYITPAGSQGLPPHYDDVEVFILQLEGEKHWRLYHPTVPLAREYSVEAEERIGRPVHEFMLKPGDLLYFPRGTIHQADTPAGLAHSTHVTISTYQNNSWGDFLLDTISGLVFDTAKEDVELRTGIPRQLLLQVESTTVATRRLSGFLRTLADRLEGTKELLSSDMKKDFIMHRLPPYSAGDGAELSTPGGKLPRLDSVVRLQFKDHIVLTVLPDQDQSDEAQEKMVYIYHSLKNSRETHMMGNEEETEFHGLRFPLSHLDALKQIWNSPAISVKDLKLTTDEEKESLVLSLWTECLIQVV
On to B5, for which the “cleavage of the initial Met residue” value in assay [1] (both samples, data not shown) was determined as 100%. Further, the “capture / co-precipitation” value in assay [2] was “unable to capture endogenous NRMT”. The “co-precipitation with FLAG-tagged NRMT (in words)” value with FLAG-tagged NRMT is given as “co-precipitates; also recorded: co-precipitated with FLAG-tagged NRMT”.

B6: TSNAX protein: protein with SNK-N-terminus (protein, UniProt Q99598 1-290, looked up)
Translin-associated protein X: MSNKEGSGGFRKRKHDNFPHNQRREGKDVNSSSPVMLAFKSFQQELDARHDKYERLVKLSRDITVESKRTIFLLHRITSAPDMEDILTESEIKLDGVRQKIFQVAQELSGEDMHQFHRAITTGLQEYVEAVSFQHFIKTRSLISMDEINKQLIFTTEDNGKENKTPSSDAQDKQFGTWRLRVTPVDYLLGVADLTGELMRMCINSVGNGDIDTPFEVSQFLRQVYDGFSFIGNTGPYEVSKKLYTLKQSLAKVENACYALKVRGSEIPKHMLADVFSVKTEMIDQEEGIS
As to B6, in the assay on N-terminus of protein, the “N-terminal acetylation reported (in words)” value was “reported to be N-terminally acetylated”.
